Measurements taken from ChEMBL document CHEMBL4304784, “Discovery of new potent dual sigma receptor/GluN2b ligands with antioxidant property as neuroprotective agents” (Eur J Med Chem, 2019).
Values after ≈ are worked out from the molar mass of the structure shown.

Experiments:
[1] = molecular target: T1, Sigma intracellular receptor 2 (Rattus norvegicus, UniProt Q5U3Y7); assay: Displacement of [3H]-di-o-tolylguanidine from sigma2 receptor in rat liver membranes in the presence of sigma1 receptor ligand (+)-pentazocine incubated for 120 mins by scintillation counting method; type: cell membranes
T1 sequence (Q5U3Y7 whole entry): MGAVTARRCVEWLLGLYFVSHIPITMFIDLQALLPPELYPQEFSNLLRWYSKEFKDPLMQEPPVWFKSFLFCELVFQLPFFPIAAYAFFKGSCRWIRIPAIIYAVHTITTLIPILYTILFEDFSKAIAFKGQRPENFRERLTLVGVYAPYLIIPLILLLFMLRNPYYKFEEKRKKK
Outline: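 Rat liver membranes (about 100 µg protein) with 3 nM [3H]di-o-tolylguanidine in 50 mM TRIS pH 8.0 containing 500 nM (+)-pentazocine, at rt. Non-specific binding defined with 10 µM unlabeled DTG. Concentrations 10^-5 to 10^-10 M, in duplicate. 120 min, filtration, scintillation counting. Three independent experiments, mean ± SEM.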

[2] = Cytotoxicity against human SH-SY5Y cells assessed as cell viability at 25 uM incubated for 48 hrs by MTT assay (reference value: 100 +/- 12.00%); type: cell-based; settings: read-out: Activity
Outline: (§1)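 Cells kept in DMEM Glutamax with 10% FBS and antibiotic/antimycotic at 37 °C, 5% CO2. Plated at 2x10^3 cells/well 24 h before dosing. Compounds taken from DMSO and diluted in medium, final DMSO ≤1.0%. Exposure 48 h, then MTT added for 4 h at 37 °C. Read as A595 minus A655. Triplicates, at least three independent experiments, mean ± SEM.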

[3] = Cytotoxicity against human HeLa cells assessed as cell viability at 25 uM incubated for 48 hrs by MTT assay relative to control; type: cell-based; settings: read-out: Activity; outline: as §1
[4] = Selectivity ratio of Ki for sigma1 receptor in guinea pig brain membranes to Ki for sigma2 receptor in rat liver membranes; type: cell membranes
[5] = Cytotoxicity against human Hep3B cells assessed as decrease in cell viability incubated for 48 hrs by MTT assay; type: cell-based, Hep 3B2; settings: read-out: LD50
Outline: (§2)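 Cells kept in DMEM Glutamax with 10% FBS and antibiotic/antimycotic at 37 °C, 5% CO2. Seeded 24 h before dosing (SH-SY5Y at 2x10^3 cells/well). Compounds in DMSO serially diluted in medium, final DMSO 1.0%, exposure 48 h. MTT added for 4 h at 37 °C, read A595 minus A655. LD50 from linear regression of dose-log response curves; triplicates, three experiments, mean ± SEM.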

[6] = Selectivity ratio of Ki for sigma2 receptor in rat liver membranes to Ki for GluN1a/GluN2B (unknown origin) expressed in mouse L(tk-) cell membranes; type: cell-based
[7] = Cytotoxicity against human Hep3B cells assessed as cell viability at 25 uM incubated for 48 hrs by MTT assay relative to control; type: cell-based, Hep 3B2; settings: read-out: Activity; outline: as §1
[8] = Cytotoxicity against human HeLa cells assessed as decrease in cell viability incubated for 48 hrs by MTT assay; type: cell-based; settings: read-out: LD50; outline: as §2
[9] = Cytotoxicity against human HeLa cells assessed as cell viability at 10 uM incubated for 48 hrs by MTT assay relative to control; type: cell-based; settings: read-out: Activity; outline: as §1
[10] = Cytotoxicity against human Hep3B cells assessed as cell viability at 50 uM incubated for 48 hrs by MTT assay relative to control; type: cell-based, Hep 3B2; settings: read-out: Activity; outline: as §1
[11] = Cytotoxicity against human SH-SY5Y cells assessed as cell viability at 100 uM incubated for 48 hrs by MTT assay (reference value: 100 +/- 12.00%); type: cell-based; settings: read-out: Activity; outline: as §1
[12] = Cytotoxicity against human SH-SY5Y cells assessed as cell viability at 10 uM incubated for 48 hrs by MTT assay (reference value: 100 +/- 12.00%); type: cell-based; settings: read-out: Activity; outline: as §1
[13] = Cytotoxicity against human SH-SY5Y cells assessed as cell viability at 50 uM incubated for 48 hrs by MTT assay (reference value: 100 +/- 12.00%); type: cell-based; settings: read-out: Activity; outline: as §1
[14] = Antioxidant activity assessed as H2O2 radical scavenging activity; type: functional
Outline: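 Compounds at 0.05, 0.1, 0.2 and 0.4 mg/mL in phosphate buffer pH 7.4. 0.353 mL of 4 mM H2O2 in phosphate buffer added to 2.0 mL of each solution, absorbance read at 239 nm. Percent inhibition calculated from absorbances relative to control. Triplicate, mean ± SEM.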

[15] = molecular target: Sigma non-opioid intracellular receptor 1 (Cavia porcellus, UniProt Q60492); assay: Displacement of [3H]-(+)-pentazocine from sigma1 receptor in guinea pig brain cortex membranes incubated for 120 mins by solid scintillation counting method; type: cell membranes
Chain of Sigma non-opioid intracellular receptor 1 (Q60492 whole entry): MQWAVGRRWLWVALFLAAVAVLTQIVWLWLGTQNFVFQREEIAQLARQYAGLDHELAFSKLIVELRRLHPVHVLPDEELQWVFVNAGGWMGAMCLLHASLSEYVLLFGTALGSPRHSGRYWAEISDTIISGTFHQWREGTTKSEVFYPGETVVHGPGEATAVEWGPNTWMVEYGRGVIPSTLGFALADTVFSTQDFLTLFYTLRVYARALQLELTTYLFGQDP
Outline: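 Guinea pig brain cortex membranes (about 100 µg protein) with 2 nM [3H]-(+)-pentazocine in 50 mM TRIS pH 7.4 at 37 °C. Non-specific binding defined with 10 µM unlabeled (+)-pentazocine. Six concentrations, 10^-5 to 10^-10 M, in duplicate. 120 min with shaking, filtration, solid scintillator counting.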

[16] = Antioxidant activity assessed as ABTS radical scavenging activity incubated for 40 mins; type: functional
Outline: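 Test compound at 0.05, 0.1, 0.2 and 0.4 mg/mL (200 µL) added to 1.8 mL ethanolic ABTS 7mM. Incubated 40 min at room temperature, absorbance read at 735 nm against ABTS solution. Percent inhibition computed from absorbances and used to derive IC50. Triplicate, mean ± SEM; ascorbic acid as reference.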

SH-SY5Y = assay: Neuroprotective activity against H2O2-induced toxicity in human SH-SY5Y cells assessed as cell viability at 25 uM pretreated for 48 hrs followed by H2O2 challenge and measured after 4 hrs by MTT assay (reference value: 18 +/- 2.64%); type: functional; settings: read-out: Activity
[17] = Cytotoxicity against human Hep3B cells assessed as cell viability at 10 uM incubated for 48 hrs by MTT assay relative to control; type: cell-based, Hep 3B2; settings: read-out: Activity; outline: as §1
[18] = Cytotoxicity against human SH-SY5Y cells assessed as decrease in cell viability incubated for 48 hrs by MTT assay; type: cell-based; settings: read-out: LD50; outline: as §2
[19] = molecular target: T2, Glutamate NMDA receptor; GRIN1/GRIN2B (Homo sapiens, UniProt Q05586+Q13224); assay: Displacement of [3H]ifenprodil from GluN1a/GluN2B (unknown origin) expressed in mouse L(tk-) cell membranes after 120 mins by solid scintillation counting method
Outline: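 Membranes (about 20 μg protein) from mouse L(tk-) cells stably carrying GluN1a/GluN2B, induced with 4 μM dexamethasone and 4 μM ketamine for 24 h. Incubated with 5 nM [3H]ifenprodil in 5 mM TRIS/1 mM EDTA pH 7.5 at 37 °C, 120 min. Non-specific binding defined with 10 μM ifenprodil.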

[20] = Cytotoxicity against human Hep3B cells assessed as cell viability at 100 uM incubated for 48 hrs by MTT assay relative to control; type: cell-based, Hep 3B2; settings: read-out: Activity; outline: as §1
[21] = Cytotoxicity against human HeLa cells assessed as cell viability at 50 uM incubated for 48 hrs by MTT assay relative to control; type: cell-based; settings: read-out: Activity; outline: as §1
[22] = Cytotoxicity against human HeLa cells assessed as cell viability at 100 uM incubated for 48 hrs by MTT assay relative to control; type: cell-based; settings: read-out: Activity; outline: as §1
[23] = molecular target: T2, Glutamate NMDA receptor; GRIN1/GRIN2B; assay: Potency index, ratio of ifenprodil Ki to test compound Ki for displacement of [3H]ifenprodil from GluN1a/GluN2B (unknown origin) expressed in mouse L(tk-) cell membranes

Compound	Ki [1] [µM]	viability at 48 h, 25 µM [2] [%]	viability at 48 h, 25 µM [3] [%]	Ratio Ki [4]	CC50 at 48 h [5] [µM]	Ratio Ki [6]	viability at 48 h, 25 µM [7] [%]	CC50 at 48 h [8] [µM]	viability at 48 h, 10 µM [9] [%]	viability at 48 h, 50 µM [10] [%]	viability at 48 h, 100 µM [11] [%]	viability at 48 h, 10 µM [12] [%]	viability at 48 h, 50 µM [13] [%]	IC50 [14] [µg/mL]	Ki [15] [µM]	IC50 [16] [µg/mL]	viability at 25 µM (SH-SY5Y) [%]	viability at 48 h, 10 µM [17] [%]	CC50 at 48 h [18] [µM]	Ki [19] [µM]	further results
COc1cc2c(cc1OC)CN(CCCCN1C(=O)CCc3ccccc31)CC2	0.045	77 to 84	79	2.6	67	3.7	70	83	80	62	37	71	68	15.37 (≈ 39 µM)	0.116	12.35 (≈ 31.3 µM)	73	75	36	0.012	viability at 48 h, 100 µM [20]: 30%; viability at 48 h, 50 µM [21]: 71%; viability at 48 h, 100 µM [22]: 42%
O=c1oc(-c2ccccc2)nn1CCCCN1CCN(C2CCCCC2)CC1	0.093	78 to 105	48	0.37	71	4	76	76	62	72	105	81	75	73.07 (≈ 190 µM)	0.035	69.25 (≈ 180 µM)	114	72	81	0.023	viability at 48 h, 100 µM [20]: 143%; viability at 48 h, 50 µM [21]: 46%; viability at 48 h, 100 µM [22]: 57%
Cc1ccc(CN(C)CCCCn2nc(-c3ccccc3)oc2=O)c(C)c1	0.021	85 to 96	74	0.95	70	0.8	83	69	86	70	28	121	75	31.44 (≈ 86 µM)	0.02	25.47 (≈ 69.7 µM)	100	100	77	0.026	viability at 48 h, 100 µM [20]: 25%; viability at 48 h, 50 µM [21]: 80%; viability at 48 h, 100 µM [22]: 22%
O=C1CCc2ccccc2N1CCCCN1CCN(c2ccc(F)cc2)CC1	0.021	84 to 121	78	0.76	77	2.6	83	128	88	54	60	127	116	24.04 (≈ 63 µM)	0.016	21.34 (≈ 55.9 µM)	86	99	63	0.0081	viability at 48 h, 100 µM [20]: 41%; viability at 48 h, 50 µM [21]: 70%; viability at 48 h, 100 µM [22]: 70%
O=C1CCc2ccccc2N1CCCCN1CCN(C2CCCCC2)CC1	0.0015	81 to 111	75	14	81	0.75	70	265	83	48	99	91	86	38.29 (≈ 104 µM)	0.021	35.79 (≈ 96.8 µM)	105	106	493	0.002	Ratio Ki [23]: 5; viability at 48 h, 100 µM [20]: 52%; viability at 48 h, 50 µM [21]: 79%; viability at 48 h, 100 µM [22]: 94%
